In brackets after ≈: the same amount, converted by molar mass. Activity calls are given as the source filed them. The rule behind the calls is not given here.
Tests used:
[1] = test system: Bacillus subtilis; assay: Ratio of MBC to MIC against Bacillus subtilis MTCC 121; format: functional
[2] = test system: Candida parapsilosis; assay: Antifungal activity against Candida parapsilosis MTCC 1744 assessed as inhibition of fungal growth incubated for 24 hrs by agar well diffusion method; format: functional; details: Lodderomyces parapsilosis, MTCC 1744, 24 h
Method in brief: (§1)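 Candida strains from MTCC, pre-cultured and spread on Mueller Hinton agar. Wells received compound dissolved in 10% DMSO, 125–0.97 µg/mL; miconazole standard over the same range, DMSO negative control. After 24 h at 37 °C, MIC was read as the lowest concentration giving an inhibition zone. Duplicate experiments, means given.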

[3] = test system: Candida albicans; assay: Induction of ROS generation in Candida albicans MTCC 3017 assessed as accumulation of intracellular ROS level by measuring fluorescence intensity after 24 hrs by DCFH-DA probe based fluorimetric assay; format: functional, organism-based
Method in brief: (§2)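 C. albicans MTCC 3017 biofilms grown 24 h at 37 °C in 96-well plates, then treated 24 h with compound at 0, 5, 10, 15, 20, 25 µg/mL; untreated cells served as control. Cells then loaded with 10 µM DCFH-DA for 24 h in the dark, and fluorescence read at 485 nm excitation and 535 nm emission. Triplicates.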

[4] = test system: Staphylococcus aureus; assay: Antibacterial activity against Staphylococcus aureus MTCC 96 assessed as inhibition of bacterial growth incubated for 24 hrs by agar well diffusion method; format: functional; details: MTCC 96, 24 h
Method in brief: (§3)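 Strains from MTCC; inoculum at 0.5 McFarland spread on Mueller-Hinton agar; 6 mm wells loaded with compound over 125–0.97 µg/mL; ciprofloxacin positive control (same range), DMSO negative control. Plates held 24 h at 37 °C; MIC taken as lowest concentration giving a clear inhibition zone. Triplicate runs, mean MIC reported.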

[5] = test system: Candida albicans; assay: Ratio of MFC to MIC against Candida albicans MTCC 4748; format: functional
Method in brief: (§4)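 MIC by agar well diffusion: Candida lawns on Mueller-Hinton agar, wells loaded with compound in 10% DMSO (125–0.97 µg/mL), 24 h at 37 °C, lowest concentration giving an inhibition zone. MFC: compound in Mueller-Hinton broth (125–0.97 µg/mL) with yeast, 24 h at 37 °C, 10 µL plated on agar, lowest killing concentration after 24 h. Ratio is MFC/MIC.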

[6] = test system: Escherichia coli; assay: Ratio of MBC to MIC for Escherichia coli MTCC 739; format: functional
[7] = test system: Nakaseomyces glabratus; assay: Antifungal activity against Candida glabrata MTCC 3019 assessed as inhibition of fungal growth incubated for 24 hrs by agar well diffusion method; format: functional; details: MTCC 3019, 24 h; method in brief: as §1
[8] = test system: Micrococcus luteus; assay: Ratio of MBC to MIC against Micrococcus luteus MTCC 2470; format: functional
[9] = molecular target: Lanosterol 14-alpha demethylase (Candida albicans (strain SC5314 / ATCC MYA-2876) (Yeast), UniProt P10613); assay: Inhibition of CYP51 in Candida albicans MTCC 3017 assessed as reduction in ergosterol level incubated for 20 hrs by UV-visible spectrophotometry analysis
Method in brief: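 Modified Breivik–Owades sterol method: Mueller Hinton broth with compound at 0, 2, 4, 8, 16 µg/mL, inoculated with single Candida colonies, shaken at 200 rpm for 20 h at 30 °C. Pellets washed and weighed, saponified in 25% alcoholic KOH for 70 min at 90 °C, sterols extracted into n-heptane, diluted 1:5 in ethanol and scanned at 230–310 nm. Triplicates.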

[10] = test system: Candida albicans; assay: Induction of ROS generation in Candida albicans MTCC 3017 assessed as accumulation of intracellular ROS level by measuring fluorescence intensity at 25 ug/ml after 24 hrs by DCFH-DA probe based fluorimetric assay; format: functional, organism-based; method in brief: as §2
[11] = test system: Micrococcus luteus; assay: Antibacterial activity against Micrococcus luteus MTCC 2470 assessed as inhibition of bacterial growth incubated for 24 hrs by agar well diffusion method; format: functional; details: MTCC 2470, 24 h; method in brief: as §3
[12] = test system: Candida albicans; assay: Antifungal activity against Candida albicans MTCC 1637 assessed as inhibition of fungal growth incubated for 24 hrs by agar well diffusion method; format: functional; details: MTCC 1637, 24 h; method in brief: as §1
[13] = test system: Nakaseomyces glabratus; assay: Fungicidal activity against Candida glabrata MTCC 3019 assessed as fungal killing incubated for 24 hrs; format: functional; details: MTCC 3019, 24 h
Method in brief: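 Compound at 125–0.97 µg/mL in Mueller Hinton broth in microcentrifuge tubes, each Candida strain added, held 24 h at 37 °C. 10 µL of the treated suspension plated on Mueller Hinton agar and incubated a further 24 h at 37 °C. MFC is the lowest concentration that kills the strain. Duplicates, means reported.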

[14] = test system: Staphylococcus aureus; assay: Bactericidal activity against Staphylococcus aureus MTCC 96 assessed as bacterial killing incubated for 24 hrs; format: functional; details: MTCC 96, 24 h
Method in brief: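 Broth tube assay: compound at 0–125 µg/mL in Mueller Hinton broth, overnight culture added to 0.5 McFarland (1.5 × 10^8 cfu/mL), held 24 h at 37 °C. 10 µL from each tube plated on Mueller Hinton agar. MBC is the lowest concentration that kills the strain. Duplicates, means reported.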

[15] = test system: Candida albicans; assay: Ratio of MFC to MIC against Candida albicans MTCC 3018; format: functional; method in brief: as §4
[16] = test system: Candida albicans; assay: Antifungal activity against Candida albicans MTCC 4748 assessed as inhibition of fungal growth incubated for 24 hrs by agar well diffusion method; format: functional; details: MTCC 4748, 24 h; method in brief: as §1
[17] = test system: Candida albicans; assay: Induction of ROS generation in Candida albicans MTCC 3017 assessed as accumulation of intracellular ROS level by measuring fluorescence intensity at 5 ug/ml after 24 hrs by DCFH-DA probe based fluorimetric assay; format: functional, organism-based; method in brief: as §2
[18] = test system: MRC5; assay: Cytotoxicity against human MRC5 cells incubated for 48 hrs by MTT assay; format: cell-based; details: MRC5, 48 h
Method in brief: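 Normal human lung MRC5 cells grown 24 h in 96-well plates, then exposed to a range of compound concentrations for 48 h. MTT (250 µg/mL) added for 2 h, medium replaced by DMSO, absorbance read at 570 nm. Miconazole positive control, DMSO negative control. Triplicates, mean ± S.D.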

Chain of Lanosterol 14-alpha demethylase (P10613 whole entry): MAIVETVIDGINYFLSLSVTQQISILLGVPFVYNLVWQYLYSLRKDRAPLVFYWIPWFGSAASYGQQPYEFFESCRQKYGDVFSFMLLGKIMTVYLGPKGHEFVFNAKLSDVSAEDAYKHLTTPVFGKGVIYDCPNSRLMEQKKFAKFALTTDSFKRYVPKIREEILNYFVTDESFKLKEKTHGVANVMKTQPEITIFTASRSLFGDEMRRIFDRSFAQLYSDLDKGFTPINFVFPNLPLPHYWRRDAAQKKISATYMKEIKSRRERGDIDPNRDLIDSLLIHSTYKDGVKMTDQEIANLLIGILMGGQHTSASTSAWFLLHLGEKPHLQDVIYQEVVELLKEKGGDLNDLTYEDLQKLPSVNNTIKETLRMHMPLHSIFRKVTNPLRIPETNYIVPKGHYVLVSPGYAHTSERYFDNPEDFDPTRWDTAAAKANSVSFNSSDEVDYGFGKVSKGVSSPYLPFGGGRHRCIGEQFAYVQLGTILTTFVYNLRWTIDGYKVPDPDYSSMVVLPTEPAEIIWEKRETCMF

SMILES	Ratio [1]	MIC [2] [µg/mL]	Activity [3]	MIC [4] [µg/mL]	Ratio [5]	Ratio [6]	MIC [7] [µg/mL]	Ratio [8]	inhibition (INH) [9]	Activity [10]	MIC [11] [µg/mL]	MIC [12] [µg/mL]	MFC [13] [µg/mL]	MBC [14] [µg/mL]	Ratio [15]	MIC [16] [µg/mL]	Activity [17]	IC50 [18] [µg/mL]
COc1ccc2c(c1)Cc1c(C(=O)N/N=C/c3c(F)cc(F)cc3F)n[nH]c1-2	2	15.6 (≈ 40.4 µM)	Dose-dependent effect	3.9 (≈ 10.1 µM)	2	2	15.6 (≈ 40.4 µM)	2	Dose-dependent effect	Active	7.8 (≈ 20.2 µM)	15.6 (≈ 40.4 µM)	31.2 (≈ 80.8 µM)	7.8 (≈ 20.2 µM)	2	15.6 (≈ 40.4 µM)	Active	37.2 (≈ 96.3 µM)
COc1cc(/C=N/NC(=O)c2n[nH]c3c2Cc2ccccc2-3)ccc1O	2	15.6 (≈ 44.8 µM)	–	3.9 (≈ 11.2 µM)	2	2	3.9 (≈ 11.2 µM)	2	–	–	7.8 (≈ 22.4 µM)	15.6 (≈ 44.8 µM)	7.8 (≈ 22.4 µM)	7.8 (≈ 22.4 µM)	2	3.9 (≈ 11.2 µM)	–	31.2 (≈ 89.6 µM)
O=C(N/N=C/c1ccc(O)cc1)c1n[nH]c2c1Cc1ccccc1-2	2	15.6 (≈ 49 µM)	–	3.9 (≈ 12.3 µM)	2	2	> 31.2	2	–	–	7.8 (≈ 24.5 µM)	15.6 (≈ 49 µM)	> 62.5	7.8 (≈ 24.5 µM)	2	> 31.2	–	35.6 (≈ 112 µM)
O=C(N/N=C/c1ccc(O)cc1)c1n[nH]c2c1Cc1cc(F)ccc1-2	2	15.6 (≈ 46.4 µM)	–	3.9 (≈ 11.6 µM)	2	2	15.6 (≈ 46.4 µM)	2	–	–	7.8 (≈ 23.2 µM)	15.6 (≈ 46.4 µM)	31.2 (≈ 92.8 µM)	7.8 (≈ 23.2 µM)	2	15.6 (≈ 46.4 µM)	–	28.9 (≈ 85.9 µM)
COc1ccc2c(c1)Cc1c(C(=O)N/N=C/c3ccc(O)c(OC)c3)n[nH]c1-2	2	7.8 (≈ 20.6 µM)	Dose-dependent effect	3.9 (≈ 10.3 µM)	2	2	7.8 (≈ 20.6 µM)	2	Dose-dependent effect	Active	3.9 (≈ 10.3 µM)	7.8 (≈ 20.6 µM)	15.6 (≈ 41.2 µM)	7.8 (≈ 20.6 µM)	2	7.8 (≈ 20.6 µM)	Active	40.8 (≈ 108 µM)

From ChEMBL document CHEMBL4373647, “Design, synthesis, and antimicrobial evaluation of 1,4-dihydroindeno[1,2-c]pyrazole tethered carbohydrazide hybrids: exploring their in silico ADMET, ergosterol inhibition and ROS inducing potential” (Medchemcomm, 2019)
